Experimental data reported in ChEMBL document CHEMBL5360562 (Eur J Med Chem, 2023).
In brackets after ≈: the same amount, converted by molar mass.

What was measured:
[1] = test system: Acinetobacter baumannii; assay: Antibacterial activity against Acinetobacter baumannii AB5075 assessed as reduction in bacterial growth incubated for 16 hrs by broth microdilution method; type: functional
[2] = test system: Acinetobacter baumannii; assay: Potentiation of Clarithromycin antibacterial activity against Acinetobacter baumannii AB5075 assessed as clarithromycin MIC at 7.5 uM incubated for 16 hrs by broth microdilution method; type: functional
[3] = test system: Acinetobacter baumannii; assay: Potentiation of Clarithromycin antibacterial activity against Acinetobacter baumannii AB5075 assessed as clarithromycin MIC at 5 uM incubated for 16 hrs by broth microdilution method; type: functional
[4] = test system: Acinetobacter baumannii; assay: Potentiation of Clarithromycin antibacterial activity against Acinetobacter baumannii AB5075 assessed as fold reduction in clarithromycin MIC at 7.5 uM incubated for 16 hrs by broth microdilution method; type: functional
In short: (§1)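 Checkerboard-style potentiation by broth microdilution. 6 h day cultures in CAMHB diluted to 5×10^5 CFU/mL. Adjuvant added from 10 mM DMSO stock at fixed concentration throughout. […] Controls: antibiotic alone, adjuvant alone, media only. Incubated stationary at 37 °C for 16 h. MIC is lowest concentration with no visible growth; fold reduction taken against the antibiotic-alone lane.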

[5] = test system: Acinetobacter baumannii; assay: Potentiation of Clarithromycin antibacterial activity against Acinetobacter baumannii AB5075 assessed as fold reduction in clarithromycin MIC at 5 uM incubated for 16 hrs by broth microdilution method; type: functional; in short: as §1
[6] = test system: Acinetobacter baumannii; assay: Potentiation of Clarithromycin antibacterial activity against Acinetobacter baumannii AB5075 assessed as clarithromycin MIC at 15 uM incubated for 16 hrs by broth microdilution method; type: functional
[7] = test system: Acinetobacter baumannii; assay: Potentiation of Clarithromycin antibacterial activity against Acinetobacter baumannii AB5075 assessed as fold reduction in clarithromycin MIC at 15 uM incubated for 16 hrs by broth microdilution method; type: functional
[8] = Antiproliferative against human HepG2 cells assessed as reduction in cell viability incubated for 24 hrs by XTT assay; type: toxicity, cell-based
[9] = Therapeutic index, ratio of IC50 for antiproliferative against human HepG2 cells assessed as reduction in cell viability to MIC for potentiation of Clarithromycin antibacterial activity against Acinetobacter baumannii […] assessed as clarithromycin MIC; type: toxicity, cell-based; conditions: read-out: TI
[10] = Stability of compound in human plasma assessed as parent compound remaining measured at 4 hrs; type: ADME, cell-free
In short: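 Compound at 20 μM final in human plasma (from 10 mM DMSO stock), 37 °C; aliquots at 0, 30, 60, 120, 240 min quenched in internal standard in 1:1 ACN/MeOH, centrifuged, supernatant analysed by UPLC-MRM. Peak-area ratio to internal standard expressed as % parent remaining relative to 0 min; half-life calculated.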

[11] = Metabolic stability in human liver microsomes assessed as parent compound remaining in presence of NADPH measured at 1 hr by UV-UPLC analysis; type: ADME, Microsome
[12] = test system: Acinetobacter baumannii; assay: Potentiation of Clarithromycin antibacterial activity against Acinetobacter baumannii AB5075 assessed as clarithromycin MIC at 30 uM incubated for 16 hrs by broth microdilution method; type: functional
[13] = test system: Acinetobacter baumannii; assay: Potentiation of Clarithromycin antibacterial activity against Acinetobacter baumannii AB5075 assessed as fold reduction in clarithromycin MIC at 30 uM incubated for 16 hrs by broth microdilution method; type: functional; in short: as §1
[14] = test system: Acinetobacter baumannii; assay: Potentiation of Clarithromycin antibacterial activity against Acinetobacter baumannii AB5075 assessed as reduction in clarithromycin MIC at 20 uM incubated for 16 hrs by broth microdilution method; type: functional
[15] = test system: Acinetobacter baumannii; assay: Potentiation of Clarithromycin antibacterial activity against Acinetobacter baumannii AB5075 assessed as clarithromycin MIC at 10 uM incubated for 16 hrs by broth microdilution method; type: functional
[16] = test system: Acinetobacter baumannii; assay: Potentiation of Clarithromycin antibacterial activity against Acinetobacter baumannii AB5075 assessed as fold reduction in clarithromycin MIC at 10 uM incubated for 16 hrs by broth microdilution method; type: functional; in short: as §1
[17] = test system: Acinetobacter baumannii; assay: Potentiation of Clarithromycin antibacterial activity against Acinetobacter baumannii AB5075 assessed as clarithromycin MIC at 2.5 uM incubated for 16 hrs by broth microdilution method; type: functional
[18] = test system: Acinetobacter baumannii; assay: Potentiation of Clarithromycin antibacterial activity against Acinetobacter baumannii AB5075 assessed as clarithromycin MIC at 1.5 uM incubated for 16 hrs by broth microdilution method; type: functional; in short: as §1
[19] = test system: Acinetobacter baumannii; assay: Potentiation of Clarithromycin antibacterial activity against Acinetobacter baumannii AB5075 assessed as fold reduction in clarithromycin MIC at 1.5 uM incubated for 16 hrs by broth microdilution method; type: functional
[20] = test system: Acinetobacter baumannii; assay: Potentiation of Clarithromycin antibacterial activity against Acinetobacter baumannii AB967 assessed as clarithromycin MIC at 10 uM incubated for 16 hrs by broth microdilution method; type: functional
[21] = test system: Acinetobacter baumannii; assay: Potentiation of Clarithromycin antibacterial activity against Acinetobacter baumannii AB3560 assessed as clarithromycin MIC at 10 uM incubated for 16 hrs by broth microdilution method; type: functional
[22] = test system: Acinetobacter baumannii; assay: Potentiation of Clarithromycin antibacterial activity against Acinetobacter baumannii AB3785 assessed as clarithromycin MIC at 10 uM incubated for 16 hrs by broth microdilution method; type: functional
[23] = test system: Acinetobacter baumannii; assay: Potentiation of Clarithromycin antibacterial activity against Acinetobacter baumannii AB4498 assessed as clarithromycin MIC at 10 uM incubated for 16 hrs by broth microdilution method; type: functional
[24] = test system: Acinetobacter baumannii; assay: Potentiation of Clarithromycin antibacterial activity against Acinetobacter baumannii AB5674 assessed as clarithromycin MIC at 10 uM incubated for 16 hrs by broth microdilution method; type: functional
[25] = test system: Acinetobacter baumannii; assay: Potentiation of Clarithromycin antibacterial activity against Acinetobacter baumannii AB5711 assessed as clarithromycin MIC at 10 uM incubated for 16 hrs by broth microdilution method; type: functional
[26] = test system: Acinetobacter baumannii; assay: Potentiation of Azithromycin antibacterial activity against Acinetobacter baumannii AB5075 assessed as azithromycin MIC at 30 uM incubated for 16 hrs by broth microdilution method; type: functional
[27] = test system: Acinetobacter baumannii; assay: Potentiation of Azithromycin antibacterial activity against Acinetobacter baumannii AB5075 assessed as azithromycin MIC at 20 uM incubated for 16 hrs by broth microdilution method; type: functional
[28] = test system: Acinetobacter baumannii; assay: Potentiation of Azithromycin antibacterial activity against Acinetobacter baumannii AB5075 assessed as azithromycin MIC at 10 uM incubated for 16 hrs by broth microdilution method; type: functional
[29] = test system: Acinetobacter baumannii; assay: Potentiation of Azithromycin antibacterial activity against Acinetobacter baumannii AB5075 assessed as azithromycin MIC at 7.5 uM incubated for 16 hrs by broth microdilution method; type: functional
[30] = test system: Acinetobacter baumannii; assay: Potentiation of erythromycin antibacterial activity against Acinetobacter baumannii AB5075 assessed as erythromycin MIC at 30 uM incubated for 16 hrs by broth microdilution method; type: functional
[31] = test system: Acinetobacter baumannii; assay: Potentiation of erythromycin antibacterial activity against Acinetobacter baumannii AB5075 assessed as erythromycin MIC at 20 uM incubated for 16 hrs by broth microdilution method; type: functional
[32] = test system: Acinetobacter baumannii; assay: Potentiation of erythromycin antibacterial activity against Acinetobacter baumannii AB5075 assessed as erythromycin MIC at 10 uM incubated for 16 hrs by broth microdilution method; type: functional
[33] = test system: Acinetobacter baumannii; assay: Potentiation of erythromycin antibacterial activity against Acinetobacter baumannii AB5075 assessed as erythromycin MIC at 7.5 uM incubated for 16 hrs by broth microdilution method; type: functional
[34] = test system: Acinetobacter baumannii; assay: Potentiation of rifampicin antibacterial activity against Acinetobacter baumannii AB5075 assessed as rifampicin MIC at 30 uM incubated for 16 hrs by broth microdilution method; type: functional
[35] = test system: Acinetobacter baumannii; assay: Potentiation of rifampicin antibacterial activity against Acinetobacter baumannii AB5075 assessed as rifampicin MIC at 20 uM incubated for 16 hrs by broth microdilution method; type: functional
[36] = test system: Acinetobacter baumannii; assay: Potentiation of rifampicin antibacterial activity against Acinetobacter baumannii AB5075 assessed as rifampicin MIC at 10 uM incubated for 16 hrs by broth microdilution method; type: functional
[37] = test system: Acinetobacter baumannii; assay: Potentiation of rifampicin antibacterial activity against Acinetobacter baumannii AB5075 assessed as rifampicin MIC at 7.5 uM incubated for 16 hrs by broth microdilution method; type: functional
In short: (§2)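 A. baumannii AB5075 6 h day cultures in CAMHB subcultured to 5×10^5 CFU/mL; adjuvant added from 10 mM DMSO stock at fixed concentration, then rifampicin (DMSO) twofold serially diluted in adjuvant-containing broth. Antibiotic-alone and adjuvant-alone control lanes.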

[38] = test system: Acinetobacter baumannii; assay: Potentiation of rifampicin antibacterial activity against Acinetobacter baumannii AB5075 assessed as rifampicin MIC at 5 uM incubated for 16 hrs by broth microdilution method; type: functional; in short: as §2
[39] = test system: Acinetobacter baumannii; assay: Potentiation of rifampicin antibacterial activity against Acinetobacter baumannii AB5075 assessed as fold reduction in rifampicin MIC at 10 uM incubated for 16 hrs by broth microdilution method; type: functional

SMILES: Nc1nc(-c2ccc(NC(=O)Nc3cc(Br)cc(Br)c3)cc2)c[nH]1
- MIC [1]: 50 µM (≈ 22.6 µg/mL)
- MIC [2]: 0.25 µg/mL
- MIC [3]: 4 µg/mL
- fold change (FC) [4]: 128
- fold change (FC) [5]: 8
- MIC [6]: 0.125 µg/mL
- fold change (FC) [7]: 256
- IC50 at 24 h [8]: 23.2 µg/mL (≈ 51.4 µM)
- selectivity ratio [9]: 6.3
- Stability [10]: 89%
- Stability [11]: 54%

SMILES: Cl.Cl.Nc1nc(-c2cc(F)cc(NC(=O)Nc3cc(F)cc(-c4c[nH]c(N)n4)c3)c2)c[nH]1
- MIC [1]: > 200 µM
- MIC [12]: ≤ 0.062 µg/mL
- MIC [2]: 0.25 µg/mL
- MIC [3]: 0.5 µg/mL
- fold change (FC) [13]: >=512
- fold change (FC) [4]: 128
- fold change (FC) [5]: 64
- fold change (FC) [14]: >=512
- MIC ([14]; Acinetobacter baumannii, AB5075): ≤ 0.062 µg/mL
- MIC [15]: 0.125 µg/mL
- fold change (FC) [16]: 256
- IC50 at 24 h [8]: > 256 µg/mL
- selectivity ratio [9]: > 353
- MIC [17]: 1 µg/mL
- MIC [18]: 2 µg/mL
- fold change (FC) [19]: 16
- MIC [20]: ≤ 0.062 µg/mL
- MIC [21]: ≤ 0.062 µg/mL
- MIC [22]: ≤ 0.062 µg/mL
- MIC [23]: ≤ 0.062 µg/mL
- MIC [24]: ≤ 0.062 µg/mL
- MIC [25]: 0.125 µg/mL
- MIC [26]: 0.5 µg/mL
- MIC [27]: 1 µg/mL
- MIC [28]: 1 µg/mL
- MIC [29]: 2 µg/mL
- MIC [30]: 0.125 µg/mL
- MIC [31]: 0.25 µg/mL
- MIC [32]: 0.25 µg/mL
- MIC [33]: 1 µg/mL
- MIC [34]: 3 ng/mL
- MIC [35]: 7 ng/mL
- MIC [36]: 0.031 µg/mL
- MIC [37]: 0.06 µg/mL
- MIC [38]: 0.25 µg/mL
- fold change (FC) [39]: 32
- Stability [10]: > 95%
- Stability [11]: 86%
